We go through 21 molecules from ChEMBL document CHEMBL1681730, “17,20-lyase inhibitors. Part 4: design, synthesis and structure-activity relationships of naphthylmethylimidazole derivatives as novel 17,20-lyase inhibitors” (Bioorg Med Chem, 2011).

For one test, the target named is Cytochrome P450 3A4 (Homo sapiens, UniProt P08684). The test is described as follows: Inhibition of human CYP3A4. Format: ADME.
Test [1] deals with T1, Steroid 17-alpha-hydroxylase/17,20 lyase (Homo sapiens, UniProt P05093).
T1 sequence (P05093 whole entry): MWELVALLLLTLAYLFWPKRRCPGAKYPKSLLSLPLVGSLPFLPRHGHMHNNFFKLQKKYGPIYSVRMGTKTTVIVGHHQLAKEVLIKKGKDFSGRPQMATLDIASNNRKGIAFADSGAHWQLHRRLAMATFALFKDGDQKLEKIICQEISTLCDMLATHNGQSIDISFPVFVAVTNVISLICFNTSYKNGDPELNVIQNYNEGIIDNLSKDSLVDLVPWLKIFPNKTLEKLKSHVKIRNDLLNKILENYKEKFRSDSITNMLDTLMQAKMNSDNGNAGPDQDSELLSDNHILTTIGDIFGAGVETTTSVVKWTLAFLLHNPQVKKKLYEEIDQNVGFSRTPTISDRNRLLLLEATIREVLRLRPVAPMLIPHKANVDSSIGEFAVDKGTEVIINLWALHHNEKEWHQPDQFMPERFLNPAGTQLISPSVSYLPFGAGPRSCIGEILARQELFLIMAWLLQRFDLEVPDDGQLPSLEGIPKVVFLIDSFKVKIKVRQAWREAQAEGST
In words: Inhibition of 17,20 lyase activity in human. In a few lines: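 Recombinant P450c17 (0.5 pmol) with cytochrome b5 (0.5 pmol) and NADPH-P450 reductase (20.8 ng) in 75 mM phosphate pH 7.4 with 1 mM MgCl2. Substrate 10 nM [1,2-3H]-17α-hydroxypregnenolone, 5 mM NADPH, compound 1–1000 nM. Incubated 15 min at 37 °C, ethyl acetate extraction, DHEA separated from substrate by silica TLC (cyclohexane–ethyl acetate 3:2). IC50 taken as 50% reduction in product.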

For test [2], the target named is T2, Steroid 17-alpha-hydroxylase/17,20 lyase (Rattus norvegicus, UniProt P11715).
T2 sequence (P11715 whole entry): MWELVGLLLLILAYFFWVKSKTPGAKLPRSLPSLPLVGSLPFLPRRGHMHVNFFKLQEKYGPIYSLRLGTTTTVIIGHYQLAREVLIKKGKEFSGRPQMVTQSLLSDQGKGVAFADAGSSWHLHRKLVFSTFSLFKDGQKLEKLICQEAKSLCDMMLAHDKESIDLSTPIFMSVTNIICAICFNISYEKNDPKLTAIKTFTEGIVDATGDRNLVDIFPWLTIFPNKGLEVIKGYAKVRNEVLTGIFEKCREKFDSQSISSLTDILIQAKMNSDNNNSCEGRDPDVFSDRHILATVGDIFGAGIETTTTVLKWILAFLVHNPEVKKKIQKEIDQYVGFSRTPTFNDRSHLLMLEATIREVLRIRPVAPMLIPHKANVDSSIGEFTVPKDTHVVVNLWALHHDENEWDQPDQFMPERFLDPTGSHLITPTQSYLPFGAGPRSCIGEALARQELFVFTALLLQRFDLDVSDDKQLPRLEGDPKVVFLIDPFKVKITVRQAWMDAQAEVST
The test is described as follows: Inhibition of 17,20 lyase activity in Sprague-Dawley rat testicular microsomes. Set-up: species or system Testis. An outline of the steps:
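Testicular microsomes from 13-week-old male SD rats (7 µg protein) in 75 mM phosphate buffer, pH 7.4, with 10 nM [1,2-3H]-17α-hydroxyprogesterone, 5 mM NADPH, and 1–1000 nM test compound (all final). Compounds were diluted in DMF and then in water. Incubation ran 15 min at 37 °C and was stopped with ethyl acetate. IC50 is the concentration that halves product formation.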

For the next test, the species on record is Homo sapiens. The test is described as follows: Ratio of IC50 for human CYP3A4 to IC50 for human 17,20-lyase. In a few lines:
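Two assays. Human 17,20-lyase: recombinant P450c17 (0.5 pmol) with cytochrome b5 and NADPH-P450 reductase, 10 nM [1,2-3H]-17α-hydroxypregnenolone, 5 mM NADPH, 1 mM MgCl2, pH 7.4 phosphate, 1–1000 nM compound, 15 min at 37 °C. DHEA separated by TLC, IC50 calculated. CYP3A4: recombinant enzyme, 100 μM testosterone, NADPH-regenerating system, 30 min at 37 °C, 6-hydroxytestosterone measured by HPLC.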

Another test has as its target T3, Cytochrome P450c11B3 (Rattus norvegicus, UniProt Q64546).
T3 sequence (Q64546 whole entry): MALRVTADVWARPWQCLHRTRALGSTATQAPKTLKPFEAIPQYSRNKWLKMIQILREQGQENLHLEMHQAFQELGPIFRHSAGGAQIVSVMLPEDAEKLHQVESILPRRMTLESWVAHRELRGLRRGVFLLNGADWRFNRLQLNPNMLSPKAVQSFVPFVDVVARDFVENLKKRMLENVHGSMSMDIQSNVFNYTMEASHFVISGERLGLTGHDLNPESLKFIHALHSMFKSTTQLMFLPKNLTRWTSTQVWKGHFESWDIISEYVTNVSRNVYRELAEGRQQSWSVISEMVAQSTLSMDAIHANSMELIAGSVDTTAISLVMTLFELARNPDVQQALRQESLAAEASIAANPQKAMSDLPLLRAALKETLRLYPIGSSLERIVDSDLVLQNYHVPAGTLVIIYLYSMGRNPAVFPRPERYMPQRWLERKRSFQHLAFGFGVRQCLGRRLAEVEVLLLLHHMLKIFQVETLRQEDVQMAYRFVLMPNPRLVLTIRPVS
The test is described as follows: Inhibition of 11-hydroxylase activity in Sprague-Dawley rat adrenal gland. Format: tissue-based. In a few lines:
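Mitochondrial fraction from SD rat adrenal glands, 4 µg protein, in 200 mM mannitol, 4.5 mM HEPES, 2.3 mM K phosphate pH 7.4, 0.1 mM EDTA, 0.03% BSA, 4.5 mM NADPH, 11 mM CaCl2. Substrate 10 nM [1,2-3H]-11-deoxycortisol. Test compound 1–1000 nM, diluted in DMF. Incubated 30 min at 37 °C, stopped with ethyl acetate. Final concentrations.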

Test [3] has as its system Cynomolgus monkey. In words: Antiandrogenic activity in cynomolgus monkey assessed as reduction serum testosterone level at 1 mg/kg, po at 4 hrs (reference value: 89.1 +/- 15.6%). Format: functional, Macaca fascicularis. The arrangement: scale not given: the % may be the effect or the level left.
The subject of test [4] is Cynomolgus monkey. In words: Antiandrogenic activity in cynomolgus monkey assessed as reduction serum testosterone level at 1 mg/kg, po at 8 hrs (reference value: 68.5 +/- 27.3%). The test is classed as functional, Macaca fascicularis. The arrangement: scale not given: the % may be the effect or the level left.
Test [5] has as its system Cynomolgus monkey. In words: Antiandrogenic activity in cynomolgus monkey assessed as reduction serum DHEA level at 1 mg/kg, po at 4 hrs (reference value: 105.7 +/- 4.2%). Format: functional, Macaca fascicularis. The arrangement: scale not given: the % may be the effect or the level left. In a few lines:
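Adult male cynomolgus monkeys (23 ± 2 °C, 12:12 h light/dark) given a single oral 1 mg/kg dose as a suspension in 0.5% methylcellulose. Serum collected just before dosing and at 4 and 8 h, stored at −30 °C, and assayed by RIA. Values expressed as % of the 0 h level, mean ± SD, n = 3. Dunnett test against vehicle.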

In test [6] the test system is Cynomolgus monkey. In words: Antiandrogenic activity in cynomolgus monkey assessed as reduction serum DHEA level at 1 mg/kg, po at 8 hrs (reference value: 38.5 +/- 18.4%). Set-up: scale not given: the % may be the effect or the level left. The test is classed as functional, Macaca fascicularis.

SMILES strings stand for the structures.

Sequence of Cytochrome P450 3A4 (P08684 whole entry): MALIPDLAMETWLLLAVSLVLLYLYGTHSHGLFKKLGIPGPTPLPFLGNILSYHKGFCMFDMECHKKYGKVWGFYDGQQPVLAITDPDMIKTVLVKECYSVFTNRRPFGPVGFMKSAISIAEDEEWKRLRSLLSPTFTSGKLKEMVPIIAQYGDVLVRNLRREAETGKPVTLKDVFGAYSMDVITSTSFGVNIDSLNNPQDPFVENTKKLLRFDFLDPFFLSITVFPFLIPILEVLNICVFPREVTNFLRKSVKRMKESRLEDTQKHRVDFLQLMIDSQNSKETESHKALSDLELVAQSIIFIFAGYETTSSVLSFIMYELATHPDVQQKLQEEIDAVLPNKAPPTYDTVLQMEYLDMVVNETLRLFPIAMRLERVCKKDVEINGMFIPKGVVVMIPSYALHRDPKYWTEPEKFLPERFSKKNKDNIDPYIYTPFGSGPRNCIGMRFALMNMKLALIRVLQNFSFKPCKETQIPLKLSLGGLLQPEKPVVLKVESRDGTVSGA

As to `CCNC(=O)c1ccc2cc(C(O)(c3c[nH]cn3)C(C)C)ccc2c1` (racemic), the IC50 (as a rule, the concentration that inhibits the measured activity by half) against Cytochrome P450 3A4 worked out at 5700 nM; in test [1] it was 46 nM; in test [2], 11 nM.
Take `CNC(=O)c1cc2ccc(C(O)(c3c[nH]cn3)C(C)C)cc2cc1C` (racemic): the values for the IC50 (at Cytochrome P450 3A4; in test [1]; in [2]) were 3600 nM, 39 nM and 12 nM, respectively.
On to `CNC(=O)c1ccc2cc(C(O)(c3c[nH]cn3)C(C)C)ccc2c1C` (racemic), for which the IC50 was more than 10000 nM on Cytochrome P450 3A4, 160 nM in [1] and 200 nM in test [2].
On to `CC(=O)c1ccc2cc(C(O)(c3c[nH]cn3)C(C)C)ccc2c1` (racemic), for which the IC50 against Cytochrome P450 3A4 stood at 1400 nM; in [1], 28 nM; in [2] it was 14 nM. The Ratio IC50 in the test listed under Homo sapiens was 50.
As to `CCCNC(=O)c1ccc2cc(C(O)(c3cnc[nH]3)C(C)C)ccc2c1` (racemic), the IC50 against Cytochrome P450 3A4 was found to be 3400 nM; in test [1], 38 nM; in [2] it was 13 nM.
For `CC(C)C(O)(c1ccc2c3c(ccc2c1)C(=O)NC3)c1c[nH]cn1` (single isomer, unassigned; (-)), the IC50 at Cytochrome P450 3A4 was more than 10000 nM; in test [1], 15 nM; against Cytochrome P450c11B3, 13 nM.
In the case of `CNC(=O)c1ccc2cc(C(O)(c3c[nH]cn3)C(C)C)ccc2c1` (racemic), the IC50 against Cytochrome P450 3A4 came to 3600 nM; in test [1] it was 16 nM; in test [2], 6 nM. In addition, the Ratio IC50 in the test listed under Homo sapiens turned out to be 225.
In the case of `CC(C)C(O)(c1ccc2c3c(ccc2c1)C(=O)NC3)c1c[nH]cn1` (racemic), the IC50 on Cytochrome P450 3A4 is 6700 nM; in test [1], 18 nM.
In the case of `CC(C)[C@@](O)(c1ccc2c3c(ccc2c1)C(=O)N(C)C3)c1cnc[nH]1`, the IC50 is more than 10000 nM against Cytochrome P450 3A4, 270 nM in test [1], 110 nM in test [2] and more than 1000 nM against Cytochrome P450c11B3.
Regarding `CC(C)C(O)(c1ccc2cc(C(N)=O)ccc2c1)c1c[nH]cn1` (racemic), the IC50 was 3700 nM against Cytochrome P450 3A4, 30 nM in test [1] and less than 10 nM in [2].
Take `COC(=O)c1ccc2cc(C(O)(c3c[nH]cn3)C(C)C)ccc2c1` (racemic): the IC50 was 1400 nM against Cytochrome P450 3A4, 24 nM in [1] and 43 nM in [2]. In the test filed under Homo sapiens, the Ratio IC50 was 58.
As for `CNC(=O)Nc1ccc2cc(C(O)(c3c[nH]cn3)C(C)C)ccc2c1` (racemic), the IC50 at Cytochrome P450 3A4 is less than 1000 nM; in test [1], 36 nM; in test [2], 11 nM. In the test filed under Homo sapiens, the Ratio IC50 was less than 28.
On to `CC(C)C(O)(c1ccc2cc3c(cc2c1)CN(C)C3=O)c1c[nH]cn1` (racemic), for which the IC50 against Cytochrome P450 3A4 worked out at 5400 nM; in [1], 19 nM; in test [2] it was 70 nM.
In the case of `CC(C)[C@](O)(c1ccc2c3c(ccc2c1)C(=O)N(C)C3)c1c[nH]cn1`, the Activity was 13.2% with Cynomolgus monkey [3], 9.8% in the test on Cynomolgus monkey [4], 16.8% with Cynomolgus monkey [5] and 7.7% in the test on Cynomolgus monkey [6]. In addition, the Ratio IC50 in the test filed under Homo sapiens is more than 1000.
In [1], `CC(C)C(O)(c1ccc2c3c(ccc2c1)C(=O)N(C)C3)c1c[nH]cn1` (racemic) showed an IC50 of 22 nM.
As to `CC(=O)Nc1ccc2cc(C(O)(c3c[nH]cn3)C(C)C)ccc2c1` (racemic), the IC50 is less than 1000 nM at Cytochrome P450 3A4, 39 nM in test [1] and 29 nM in test [2]. Moreover, in the test filed under Homo sapiens, the Ratio IC50 is less than 26.
With `CC(C)NC(=O)c1ccc2cc(C(O)(c3c[nH]cn3)C(C)C)ccc2c1` (racemic), the IC50 came to 9300 nM at Cytochrome P450 3A4, 75 nM in test [1] and 12 nM in test [2].
`COc1ccc2cc([C@](O)(c3c[nH]cn3)C(C)C)ccc2c1`: the half-maximal inhibitory concentration (IC50) on Cytochrome P450 3A4 is less than 1000 nM; in test [1], 28 nM; in [2], 21 nM. In addition, in the test listed under Homo sapiens, the Ratio IC50 is less than 36.
As to `CC(C)C(O)(c1ccc2cc3c(cc2c1)CNC3=O)c1c[nH]cn1` (racemic), in test [1], the IC50 amounted to 36 nM.
Take `CNC(=O)c1ccc2cc(C(O)(c3cnc[nH]3)C(C)C)ccc2c1Cl` (racemic): the half-maximal inhibitory concentration (IC50) against Cytochrome P450 3A4 was more than 10000 nM; in test [1] it was 200 nM; in [2] it was 91 nM.
Regarding `CC(C)C(O)(c1ccc2c3c(ccc2c1)C(=O)NC3)c1c[nH]cn1` (stereo in doubt; (+)-27a), the IC50 at Cytochrome P450 3A4 came out at 7400 nM; in [1] it was 60 nM; in test [2] it was 180 nM; against Cytochrome P450c11B3, 220 nM.
